Data set [1] has as its system Trypanosoma brucei rhodesiense. Nature of the data set: Antiparasitic activity against Trypanosoma brucei rhodesiense STIB900. The data set is classed as functional, organism-based.
In another data set the test system is Trypanosoma cruzi. Nature of the data set: Antiparasitic activity against Trypanosoma cruzi Tulahuen C2C4. It counts as functional, organism-based.
The subject of a further data set is Leishmania donovani. Nature of the data set: Antiparasitic activity against Leishmania donovani […]. The data set is classed as functional, organism-based. The method in brief: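 Leishmania donovani MHOM-ET-67/L82 tested as axenic amastigotes; IC50 determined.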
The next data set concerns Plasmodium falciparum. Briefly: Antiparasitic activity against Plasmodium falciparum K1. The data set is classed as functional, organism-based.
Another data set relates to L6. Nature of the data set: Cytotoxicity against rat L6 cells. The data set is classed as cell-based. The method in brief: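 Cytotoxicity was measured on rat skeletal myoblast L6 cells, with the IC50 as read-out.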
The nature of data set [2]: Selectivity index, ratio of IC50 for rat L6 cells to IC50 for Plasmodium falciparum K1. It counts as toxicity, cell-based. Particulars: rat L6 cells (cytotoxicity) versus Plasmodium falciparum K1, read-out: Ratio IC50.

Structures are written as SMILES.

As a reminder, the IC50 is the concentration that inhibits the measured activity by half.

For the compound `Clc1ccc2[nH]c3c[n+](CCCCCCCCCCCC[n+]4ccc5c(c4)[nH]c4ccc(Cl)cc45)ccc3c2c1`, the IC50 in data set [1] turned out to be 1.2 µM; in the data set with Trypanosoma cruzi, 10 µM; in the data set on Leishmania donovani it was 0.6 µM; with Plasmodium falciparum, 0.023 µM; in the data set on L6, 4.3 µM. Also, the selectivity ratio in data set [2] was determined as 186.

As for `Clc1ccc2[nH]c3c[n+](Cc4ccc(C[n+]5ccc6c(c5)[nH]c5ccc(Cl)cc56)cc4)ccc3c2c1`, the IC50 in data set [1] was 1 µM; with Trypanosoma cruzi, above 51.7 µM; in the data set on Leishmania donovani, 19.9 µM; in the data set on Plasmodium falciparum, 0.223 µM; in the data set on L6 it was 17.4 µM. The selectivity ratio in data set [2] stood at 78.

In the case of `Clc1ccc2[nH]c3c[n+](C/C=C\C[n+]4ccc5c(c4)[nH]c4ccc(Cl)cc45)ccc3c2c1`, the IC50 in data set [1] was 1.1 µM; in the data set on Trypanosoma cruzi it was above 56.6 µM; with Leishmania donovani, 9.6 µM; in the data set on Plasmodium falciparum, 0.113 µM; in the data set on L6, 61.1 µM. In data set [2], the selectivity ratio turned out to be 540.

For `Clc1ccc2[nH]c3c[n+](CC#CC[n+]4ccc5c(c4)[nH]c4ccc(Cl)cc45)ccc3c2c1`, the IC50 in data set [1] was 6.4 µM; in the data set with Trypanosoma cruzi, 10.6 µM; in the data set on Leishmania donovani, 34.7 µM; in the data set with Plasmodium falciparum it was 0.738 µM; with L6, 28.5 µM. The selectivity ratio in data set [2] stood at 39.

Turning to `Clc1ccc2[nH]c3c[n+](CCCCCC[n+]4ccc5c(c4)[nH]c4ccc(Cl)cc45)ccc3c2c1`, the concentration for half-maximal inhibition (IC50) in data set [1] came out at 1.2 µM; with Trypanosoma cruzi, 36.2 µM; with Leishmania donovani it was 6.6 µM; with Plasmodium falciparum, 0.02 µM; with L6, 36.2 µM. Also, in data set [2], the selectivity ratio came out at 1810.

For the compound `Clc1ccc2[nH]c3c[n+](CCCCCCCC[n+]4ccc5c(c4)[nH]c4ccc(Cl)cc45)ccc3c2c1`, the IC50 was 0.9 µM in data set [1]; 31.4 µM with Trypanosoma cruzi; 2.3 µM in the data set on Leishmania donovani; 0.018 µM in the data set with Plasmodium falciparum; 7.5 µM in the data set on L6. In addition, the selectivity ratio in data set [2] came to 423.

On to `Clc1ccc2[nH]c3c[n+](CCCCCCCCCC[n+]4ccc5c(c4)[nH]c4ccc(Cl)cc45)ccc3c2c1`, for which the IC50 in data set [1] was 1.1 µM; with Trypanosoma cruzi, 36.6 µM; with Leishmania donovani, 0.9 µM; with Plasmodium falciparum, 0.014 µM; with L6 it was 8.2 µM. The selectivity ratio in data set [2] came out at 575.

`Clc1ccc2[nH]c3c[n+](Cc4ccc(-c5ccc(C[n+]6ccc7c(c6)[nH]c6ccc(Cl)cc67)cc5)cc4)ccc3c2c1`: the IC50 in data set [1] is 2.5 µM; with Trypanosoma cruzi, above 45.7 µM; with Leishmania donovani it was 68.4 µM; in the data set on Plasmodium falciparum, 0.056 µM; with L6, 23 µM. Also, in data set [2], the selectivity ratio was 408.

With `O=C(O)c1cn(C2CC2)c2cc(N3CCN(Cc4ccc(C[n+]5ccc6c(c5)[nH]c5ccc(Cl)cc56)cc4)CC3)c(F)cc2c1=O`, the IC50 was 92.5 µM in data set [1]; above 44.6 µM in the data set with Trypanosoma cruzi; 61.6 µM with Leishmania donovani; above 7.4 µM in the data set with Plasmodium falciparum; 121 µM with L6.

On to `Clc1ccc2[nH]c3c[n+](CCOCC[n+]4ccc5c(c4)[nH]c4ccc(Cl)cc45)ccc3c2c1`, for which the IC50 came out at 1.2 µM in data set [1]; 51.1 µM in the data set with Trypanosoma cruzi; 8.6 µM with Leishmania donovani; 0.018 µM in the data set with Plasmodium falciparum; 47.9 µM in the data set on L6. Also, the selectivity ratio in data set [2] was determined as 2620.

As to `Clc1ccc2[nH]c3c[n+](Cc4cccc(C[n+]5ccc6c(c5)[nH]c5ccc(Cl)cc56)c4)ccc3c2c1`, the IC50 in data set [1] stood at 1.2 µM; in the data set on Trypanosoma cruzi, 5.9 µM; in the data set with Leishmania donovani it was 0.2 µM; in the data set on Plasmodium falciparum, 0.121 µM; with L6, 3.8 µM. In data set [2], the selectivity ratio was found to be 32.

Regarding `C[n+]1ccc2c(c1)[nH]c1ccc(Cl)cc12` [NOSTOCARBOLINE], the IC50 in data set [1] is 70.5 µM; with Trypanosoma cruzi it was above 87.1 µM; in the data set with Leishmania donovani, 34.3 µM; with Plasmodium falciparum it was 0.194 µM; with L6 it was 121 µM. Further, the selectivity ratio in data set [2] came out at 622.
